Results on 14 molecules are retold here after PubChem BioAssay.

The nature of experiment [1]: Her2 expression decrease, cell viability multiplex – SKBR3 breast tumor cells, AlphaScreen, ATP viability, primary screen (AID 461).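 As to Her2 level: lower value means less Her2 protein in the cells.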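 As to viability: percent of carrier control wells set as 100% viability.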 The settings on record: SKBR3 Her2 protein level, 18-24 h, measured here: SKBR3 viability, ATP luminescence, at 10 µM. A general note: Bead proximity is the source of the signal in Alpha formats.
Experiment [2] deals with Receptor tyrosine-protein kinase erbB-2 (Homo sapiens) (UniProt P04626). The experiment is described as above. To be noted: 18-24 h, at 10 µM, stronger effect = lower value.
Receptor tyrosine-protein kinase erbB-2 (Homo sapiens), sequence (P04626 whole entry, looked up): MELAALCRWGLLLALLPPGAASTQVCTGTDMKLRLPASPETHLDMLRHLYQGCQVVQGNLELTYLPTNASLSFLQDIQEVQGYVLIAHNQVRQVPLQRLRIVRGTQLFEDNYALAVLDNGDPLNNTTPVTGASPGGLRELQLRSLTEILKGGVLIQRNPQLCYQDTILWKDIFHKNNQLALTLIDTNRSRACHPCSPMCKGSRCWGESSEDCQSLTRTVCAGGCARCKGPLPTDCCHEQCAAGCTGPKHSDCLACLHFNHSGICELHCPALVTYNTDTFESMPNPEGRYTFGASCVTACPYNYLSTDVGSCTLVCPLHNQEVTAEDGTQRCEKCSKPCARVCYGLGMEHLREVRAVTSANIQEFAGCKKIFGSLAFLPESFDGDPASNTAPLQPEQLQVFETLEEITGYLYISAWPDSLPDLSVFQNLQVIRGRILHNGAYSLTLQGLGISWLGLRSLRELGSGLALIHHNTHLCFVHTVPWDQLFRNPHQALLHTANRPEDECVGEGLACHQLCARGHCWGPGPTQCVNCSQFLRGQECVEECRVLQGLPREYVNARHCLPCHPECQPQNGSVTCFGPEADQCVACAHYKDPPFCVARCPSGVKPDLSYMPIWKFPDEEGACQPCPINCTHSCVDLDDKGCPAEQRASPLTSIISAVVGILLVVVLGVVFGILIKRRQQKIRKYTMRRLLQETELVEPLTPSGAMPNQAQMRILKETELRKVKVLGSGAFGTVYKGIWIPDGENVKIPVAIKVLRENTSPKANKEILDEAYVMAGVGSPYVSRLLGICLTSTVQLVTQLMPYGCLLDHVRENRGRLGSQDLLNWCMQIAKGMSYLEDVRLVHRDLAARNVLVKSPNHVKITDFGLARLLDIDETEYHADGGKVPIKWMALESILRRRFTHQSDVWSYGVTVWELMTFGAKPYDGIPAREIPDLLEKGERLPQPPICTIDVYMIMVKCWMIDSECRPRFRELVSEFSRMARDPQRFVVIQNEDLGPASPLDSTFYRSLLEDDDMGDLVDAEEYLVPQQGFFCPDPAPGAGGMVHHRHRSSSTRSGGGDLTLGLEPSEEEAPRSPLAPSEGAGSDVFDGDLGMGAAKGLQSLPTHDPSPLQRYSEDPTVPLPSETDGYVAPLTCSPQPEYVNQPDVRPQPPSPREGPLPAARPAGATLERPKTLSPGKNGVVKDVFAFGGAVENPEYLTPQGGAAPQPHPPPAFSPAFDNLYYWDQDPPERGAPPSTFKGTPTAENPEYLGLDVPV
A short description of experiment [3]: reduced viability of SK-BR-3 breast cancer cells – cell-based, 24 h, human, pilot screen (AID 572;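 active = viability at or below 10% of carrier control in both of two separate runs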;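 also: compound exposure lasted between 18 and 24 h rather than exactly 24 h; 100% = carrier-treated control wells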). To be noted: SK-BR-3 viability, CellTiter-Glo luminescence, at 10 µM, stronger effect = lower value. A general note: ATP-based viability assays read luminescence as a measure of living cells.
Experiment [4] can be described thus: HUVEC growth inhibition – cell-based, human, primary screen (AID 575;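 active = viability at or below 30% in both replicate assays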;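 also: 100% = median of untreated cell wells with 0.1% DMSO on each plate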). The settings on record: HUVEC proliferation, CellTiter-Glo luminescence, 72 h; at 10 µM; stronger effect = lower value. A digest of the protocol: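 Test system – primary HUVEC, no more than 12 passages · Dosing – one dose, 10 µM final, 0.1% DMSO · Times – 72 h treatment at 37 °C · Measured by – ATP-based CellTiter-Glo luminescent read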

Experiment [5] can be described thus: H69AR cell proliferation blockers – human, duplicate replicates, primary screen (AID 580;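 active = viability at or under a set limit in both replicates, limit being median viability minus 3 SD, cut at about 48% in these data, passing the limit was not always enough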;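 also: 100% = mean luminescence of untreated wells and 0% = no signal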). The settings on record: H69AR lung tumor cells viability, ATP luminescence, 72 h; at 10 µM; stronger effect = lower value.
Experiment [6] in a line: MRP1 drug-resistance reversers in H69AR cells – cell-based, doxorubicin co-treatment, pilot screen (AID 601;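 active = viability loss from added drug above about 55%, and viability with drug at most 40%, in both replicates, limit read from the data, passing the limit was not always enough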). To be noted: CellTiter-Glo, 72 h, at 10 µM; for differential viability (reversal): stronger effect = higher value.
The nature of experiment [7]: yeast transport mutant growth inhibition pilot in 384-well plates, post-Golgi transport modulator project (AID 636; in the data active = inhibition above about 31%). To be noted: absorbance 615 nm, about 18 h, stronger effect = higher value.
Experiment [8] is described as follows: growth suppression of yeast trafficking mutant, preliminary HTS, modulators of trafficking downstream of Golgi apparatus project, 1536-format plate, OD 615 nm (AID 637; in the data active = inhibition above about 30%). To be noted: yeast transport mutant growth, absorbance 615 nm, 18 h; stronger effect = higher value.
Where [9] appears, read: H69AR cells + 2 uM doxorubicin, measured here: viability with 2 uM doxorubicin, stronger effect = lower value.
Where [10] appears, read: H69AR cells, compound alone cytotoxicity.

Structures are written as SMILES. Activity calls are given as the source filed them.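 The calls were made as follows, unless noted: active = Her2 level under about 52% in both replicate screens, with viability over 70% of control (limit read from the data); inconclusive = Her2 under the limit in one screen only, or viability under 70%; inactive = Her2 level above the set limit.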

`CN1C(=O)CC(N2CCC(C(N)=O)(N3CCCCC3)CC2)C1=O` (stereo not given): the viability in experiment [1] was 104%; in experiment [3] it was 104% (inactive); in experiment [4], 104% (inactive); in experiment [5] it was 98.9% (inactive); in experiment [6] (setting [9]), 91.6%; in experiment [6] (setting [10]) it was 98.9%. Besides, in experiment [2], the Her2 level was 86% (inactive). In addition, the differential viability (reversal) in experiment [6] (H69AR cells + 2 uM doxorubicin) is 7.3% (inactive). In addition, the figures for the inhibition in experiment [7] and in experiment [8] were -6.8% (inactive) and 5.25% (inactive), respectively.
Consider `COc1ccc(C(=O)Nc2cccc(-c3nc4ncccc4o3)c2C)cc1OC`, for which the viability in experiment [1] was 99%; in experiment [3] it was 99% (inactive); in experiment [4], 81.8% (inactive); in experiment [5] it was 92.8% (inactive); in experiment [6] (setting [9]), 91.2%; in experiment [6] (setting [10]), 92.8%. Also, the Her2 level in experiment [2] is 122% (inactive). In experiment [6] (H69AR cells + 2 uM doxorubicin), the differential viability (reversal) is 1.52% (inactive). The inhibition in experiment [7] is 3.42% (inactive); in experiment [8], -3.97% (inactive).
In the case of `CCOC(=O)c1ccc(S(=O)(=O)Nc2cc(C(C)(C)C)no2)cc1`, the viability in experiment [1] was 92%; in experiment [3], 92% (inactive); in experiment [4], 112% (inactive); in experiment [5], 101% (inactive); in experiment [6] (setting [9]), 103%; in experiment [6] (setting [10]) it was 101%. Besides, the Her2 level in experiment [2] is 97% (inactive). Besides, the differential viability (reversal) in experiment [6] (H69AR cells + 2 uM doxorubicin) is -2.06% (inactive). In addition, the results for the inhibition in experiment [7] and in experiment [8] were -3.25% (inactive) and -3.81% (inactive), respectively.
For `COC(=O)C(CC(C)C)NC(=O)CSc1nc(-c2ccccc2)c(C#N)c(=O)[nH]1` (stereo not given), the viability is 110% in experiment [1]; 110% (inactive) in experiment [3]; 107% (inactive) in experiment [4]; 108% (inactive) in experiment [5]; 100% in experiment [6] (setting [9]); 108% in experiment [6] (setting [10]). Besides, the Her2 level in experiment [2] was 90% (inactive). Further, in experiment [6] (H69AR cells + 2 uM doxorubicin), the differential viability (reversal) is 7.26% (inactive). Moreover, the inhibition in experiment [7] was -3.12% (inactive); in experiment [8], 4.1% (inactive).
With `CCOc1ccc(CN2CCN(c3cc(C)nc4c5c(C)cc(C)nc5nn34)CC2)cc1`, the viability in experiment [1] was 80%; in experiment [3], 80% (inactive); in experiment [4], 94.2% (inactive); in experiment [5] it was 88.8% (inactive); in experiment [6] (setting [9]) it was 92%; in experiment [6] (setting [10]) it was 88.8%. The Her2 level in experiment [2] is 83.5% (inactive). Besides, in experiment [6] (H69AR cells + 2 uM doxorubicin), the differential viability (reversal) was -3.18% (inactive). The inhibition in experiment [7] is -2.5% (inactive); in experiment [8], -4.36% (inactive).
For the molecule `Cc1cc(Cl)cc2c1NC(=O)[C@]21[C@@H]2C(=O)N(Cc3ccccc3)C(=O)[C@@H]2[C@@H]2CCCN21`, the viability in experiment [1] is 100%; in experiment [3], 100% (inactive); in experiment [4], 78% (inactive); in experiment [5] it was 78.1% (inactive); in experiment [6] (setting [9]), 80.9%; in experiment [6] (setting [10]) it was 78.1%. For the same molecule, the Her2 level in experiment [2] was 81% (inactive). In addition, the differential viability (reversal) in experiment [6] (H69AR cells + 2 uM doxorubicin) was -2.8% (inactive). In addition, the inhibition in experiment [7] is -3.77% (inactive); in experiment [8], 4.29% (inactive).
Consider `COc1cc(C(=O)N2CCC(NC(=O)C(Cc3ccc(C)cc3)NC(C)=O)CC2)cc(OC)c1OC` (stereo not given), for which the viability was 92% in experiment [1]; 92% (inactive) in experiment [3]; 97.8% (inactive) in experiment [4]; 98% (inactive) in experiment [5]; 90.3% in experiment [6] (setting [9]); 98% in experiment [6] (setting [10]). In experiment [2], the Her2 level is 86% (inactive). Besides, in experiment [6] (H69AR cells + 2 uM doxorubicin), the differential viability (reversal) was 7.71% (inactive). Also, the values for the inhibition in experiment [7] and in experiment [8] were -2.84% (inactive) and 0.16% (inactive), respectively.
On to `Cc1ccccc1NC(=O)NCCCN1CCN(C2CCCCC2)CC1`, for which the viability was 102% in experiment [1]; 102% (inactive) in experiment [3]; 104% (inactive) in experiment [4]; 95.8% (inactive) in experiment [5]; 93.4% in experiment [6] (setting [9]); 95.8% in experiment [6] (setting [10]). The Her2 level in experiment [2] is 102% (inactive). The differential viability (reversal) in experiment [6] (H69AR cells + 2 uM doxorubicin) is 2.42% (inactive). In addition, the inhibition in experiment [7] is -1.04% (inactive); in experiment [8] it was 0.16% (inactive).
Regarding `O=C(NCc1cccs1)c1cc2c(s1)-c1ccccc1OC2`, the viability in experiment [1] was 96%; in experiment [3], 96% (inactive); in experiment [4], 76.8% (inactive); in experiment [5], 94.8% (inactive); in experiment [6] (setting [9]), 89.7%; in experiment [6] (setting [10]) it was 94.8%. Also, the Her2 level in experiment [2] was 91.5% (inactive). Besides, the differential viability (reversal) in experiment [6] (H69AR cells + 2 uM doxorubicin) was 5.04% (inactive). Also, the inhibition is -5.2% (inactive) in experiment [7] and 3.77% (inactive) in experiment [8].
Turning to `COc1ccccc1NC(=O)c1nnn(CC(=O)Nc2ccccc2)c1N`, the viability was 106% in experiment [1]; 106% (inactive) in experiment [3]; 70.5% (inactive) in experiment [4]; 90.7% (inactive) in experiment [5]; 97.6% in experiment [6] (setting [9]); 90.7% in experiment [6] (setting [10]). The Her2 level in experiment [2] is 81% (inactive). The differential viability (reversal) in experiment [6] (H69AR cells + 2 uM doxorubicin) is -6.95% (inactive). For the same molecule, the figures for the inhibition in experiment [7] and in experiment [8] were -5.47% (inactive) and -1.31% (inactive), respectively.
As for `CCOC(=O)Cn1c(S(=O)(=O)Cc2ccccc2)nc2ccccc21`, the viability in experiment [1] was 86%; in experiment [3] it was 86% (inactive); in experiment [4], 103% (inactive); in experiment [5], 91.5% (inactive); in experiment [6] (setting [9]), 87.2%; in experiment [6] (setting [10]), 91.5%. Moreover, in experiment [2], the Her2 level is 89.5% (inactive). The differential viability (reversal) in experiment [6] (H69AR cells + 2 uM doxorubicin) was 4.28% (inactive). Also, the figures for the inhibition in experiment [7] and in experiment [8] were -0.13% (inactive) and -3% (inactive), respectively.
In the case of `N=c1c(C(=O)NCc2ccc(F)cc2)cc2c(=O)n3ccccc3nc2n1CCCN1CCOCC1`, the viability is 95% in experiment [1]; 95% (inactive) in experiment [3]; 82.8% (inactive) in experiment [4]; 76.6% (inactive) in experiment [5]; 85.6% in experiment [6] (setting [9]); 76.6% in experiment [6] (setting [10]). Also, the Her2 level in experiment [2] is 74.5% (inactive). Also, the differential viability (reversal) in experiment [6] (H69AR cells + 2 uM doxorubicin) is -8.96% (inactive). The inhibition was 0.78% (inactive) in experiment [7] and 10.8% (inactive) in experiment [8].
As to `CCc1nc(SCC(=O)Nc2nccs2)c2oc3ccccc3c2n1`, the viability in experiment [1] is 91%; in experiment [3] it was 91% (inactive); in experiment [4], 109% (inactive); in experiment [5] it was 37.4% (active); in experiment [6] (setting [9]), 42.6%; in experiment [6] (setting [10]), 37.4%. The Her2 level in experiment [2] is 87.5% (inactive). The differential viability (reversal) in experiment [6] (H69AR cells + 2 uM doxorubicin) was -5.17% (inactive). Besides, the inhibition in experiment [7] was -7.43% (inactive); in experiment [8], -7% (inactive).
On to `CCCCCn1c(N2CCN(Cc3ccccc3)CC2)nc2c1c(=O)[nH]c(=O)n2C`, for which the viability in experiment [1] was 110%; in experiment [3], 110% (inactive); in experiment [4], 93.3% (inactive); in experiment [5], 76.9% (inactive); in experiment [6] (setting [9]) it was 53.2%; in experiment [6] (setting [10]) it was 76.9%. The Her2 level in experiment [2] is 78% (inactive). In addition, the differential viability (reversal) in experiment [6] (H69AR cells + 2 uM doxorubicin) was 23.7% (inactive). The results for the inhibition in experiment [7] and in experiment [8] were -6.67% (inactive) and -2.46% (inactive), respectively.

For orientation: viability means a read-out of living cells in per cent, often relative to untreated cells. The term inhibition denotes the change of the read-out against control, counted positive when it falls.
